Data from ChEMBL document CHEMBL3745659, “Synthesis and Characterization of 4,11-Diaminoanthra[2,3-b]furan-5,10-diones: Tumor Cell Apoptosis through tNOX-Modulated NAD(+)/NADH Ratio and SIRT1” (J Med Chem, 2015).
Active and inactive are the calls of the source. The rule behind the calls is not given here.

Assays:
AGS [1] = test: Induction of apoptosis in human AGS cells assessed as viable cells at 1 uM after 24 hrs by annexin V-FITC staining-based flow cytometric analysis (Rvb=91.5%); type: functional; conditions: read-out: Activity
Summary of the method: (§1)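 AGS cells exposed to compound for 24 h; Annexin V-FITC staining and flow cytometry used to give percentage of apoptotic cells; mean ± S.E. from at least three independent experiments.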

[2] = target: T1, DNA topoisomerase 1 (Homo sapiens) (UniProt P11387); test: Inhibition of Top1 (unknown origin)-mediated relaxation of pBR322 DNA at 0.5 uM incubated for 30 mins by ethidium bromide staining-based gel electrophoresis assay
T1 sequence (whole entry): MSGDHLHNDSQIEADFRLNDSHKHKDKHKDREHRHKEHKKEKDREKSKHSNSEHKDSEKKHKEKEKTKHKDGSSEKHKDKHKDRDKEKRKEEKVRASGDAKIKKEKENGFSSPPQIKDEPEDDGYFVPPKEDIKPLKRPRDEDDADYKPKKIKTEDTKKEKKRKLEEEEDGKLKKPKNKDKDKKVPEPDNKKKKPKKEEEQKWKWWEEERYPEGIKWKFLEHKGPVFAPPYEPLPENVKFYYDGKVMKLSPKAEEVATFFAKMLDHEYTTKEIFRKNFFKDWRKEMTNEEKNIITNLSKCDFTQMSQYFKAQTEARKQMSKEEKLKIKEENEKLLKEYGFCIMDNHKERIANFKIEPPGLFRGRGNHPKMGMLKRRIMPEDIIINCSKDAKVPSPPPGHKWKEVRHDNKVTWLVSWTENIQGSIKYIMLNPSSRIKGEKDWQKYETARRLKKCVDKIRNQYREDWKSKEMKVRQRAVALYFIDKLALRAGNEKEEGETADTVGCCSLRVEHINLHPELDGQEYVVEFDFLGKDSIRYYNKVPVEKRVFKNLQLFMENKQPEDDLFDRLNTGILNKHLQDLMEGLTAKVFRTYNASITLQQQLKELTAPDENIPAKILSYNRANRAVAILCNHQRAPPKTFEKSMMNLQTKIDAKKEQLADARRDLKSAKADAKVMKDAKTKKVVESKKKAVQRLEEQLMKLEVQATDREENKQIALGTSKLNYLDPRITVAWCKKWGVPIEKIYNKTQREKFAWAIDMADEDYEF
Summary of the method: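 Supercoiled pBR322 plasmid treated with Top1 without drug or with compound at 0.5, 2.5 or 10 µM; camptothecin as reference; relaxation assessed by gel electrophoresis.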

[3] = target: T2, NAD-dependent protein deacetylase sirtuin-1 (Homo sapiens) (UniProt Q96EB6); test: Inhibition of human recombinant SIRT1 deacetylase activity using Arg-His-Lys-Lys(epsilon-acetyl)-AMC as substrate at 5 uM incubated for 45 mins by fluorescence analysis
T2 sequence (whole entry): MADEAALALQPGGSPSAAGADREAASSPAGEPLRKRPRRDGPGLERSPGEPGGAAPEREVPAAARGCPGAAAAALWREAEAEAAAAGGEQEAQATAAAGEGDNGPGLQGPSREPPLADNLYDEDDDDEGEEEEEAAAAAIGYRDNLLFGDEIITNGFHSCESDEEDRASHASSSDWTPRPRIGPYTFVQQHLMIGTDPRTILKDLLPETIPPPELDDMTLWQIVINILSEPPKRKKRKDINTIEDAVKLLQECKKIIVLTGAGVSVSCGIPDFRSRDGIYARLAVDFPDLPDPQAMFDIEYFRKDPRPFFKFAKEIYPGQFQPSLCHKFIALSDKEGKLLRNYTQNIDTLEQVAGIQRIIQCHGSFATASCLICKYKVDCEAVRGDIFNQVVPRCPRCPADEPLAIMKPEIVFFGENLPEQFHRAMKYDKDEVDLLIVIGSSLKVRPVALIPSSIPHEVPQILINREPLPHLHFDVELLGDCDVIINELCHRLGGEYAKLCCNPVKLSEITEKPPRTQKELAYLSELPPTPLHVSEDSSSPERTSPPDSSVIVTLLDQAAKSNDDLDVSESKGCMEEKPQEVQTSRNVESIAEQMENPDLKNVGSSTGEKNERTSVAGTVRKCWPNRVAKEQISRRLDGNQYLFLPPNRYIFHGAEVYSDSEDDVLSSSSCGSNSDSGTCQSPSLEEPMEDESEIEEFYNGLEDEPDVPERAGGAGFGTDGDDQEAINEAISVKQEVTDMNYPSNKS

[4] = target: DNA topoisomerase 2-alpha (Homo sapiens) (UniProt P11388); test: Inhibition of Top2 (unknown origin)-mediated relaxation of pBR322 DNA at 0.1 to 2.5 uM incubated for 30 mins by ethidium bromide staining-based gel electrophoresis assay
DNA topoisomerase 2-alpha (Homo sapiens), sequence (P11388 whole entry): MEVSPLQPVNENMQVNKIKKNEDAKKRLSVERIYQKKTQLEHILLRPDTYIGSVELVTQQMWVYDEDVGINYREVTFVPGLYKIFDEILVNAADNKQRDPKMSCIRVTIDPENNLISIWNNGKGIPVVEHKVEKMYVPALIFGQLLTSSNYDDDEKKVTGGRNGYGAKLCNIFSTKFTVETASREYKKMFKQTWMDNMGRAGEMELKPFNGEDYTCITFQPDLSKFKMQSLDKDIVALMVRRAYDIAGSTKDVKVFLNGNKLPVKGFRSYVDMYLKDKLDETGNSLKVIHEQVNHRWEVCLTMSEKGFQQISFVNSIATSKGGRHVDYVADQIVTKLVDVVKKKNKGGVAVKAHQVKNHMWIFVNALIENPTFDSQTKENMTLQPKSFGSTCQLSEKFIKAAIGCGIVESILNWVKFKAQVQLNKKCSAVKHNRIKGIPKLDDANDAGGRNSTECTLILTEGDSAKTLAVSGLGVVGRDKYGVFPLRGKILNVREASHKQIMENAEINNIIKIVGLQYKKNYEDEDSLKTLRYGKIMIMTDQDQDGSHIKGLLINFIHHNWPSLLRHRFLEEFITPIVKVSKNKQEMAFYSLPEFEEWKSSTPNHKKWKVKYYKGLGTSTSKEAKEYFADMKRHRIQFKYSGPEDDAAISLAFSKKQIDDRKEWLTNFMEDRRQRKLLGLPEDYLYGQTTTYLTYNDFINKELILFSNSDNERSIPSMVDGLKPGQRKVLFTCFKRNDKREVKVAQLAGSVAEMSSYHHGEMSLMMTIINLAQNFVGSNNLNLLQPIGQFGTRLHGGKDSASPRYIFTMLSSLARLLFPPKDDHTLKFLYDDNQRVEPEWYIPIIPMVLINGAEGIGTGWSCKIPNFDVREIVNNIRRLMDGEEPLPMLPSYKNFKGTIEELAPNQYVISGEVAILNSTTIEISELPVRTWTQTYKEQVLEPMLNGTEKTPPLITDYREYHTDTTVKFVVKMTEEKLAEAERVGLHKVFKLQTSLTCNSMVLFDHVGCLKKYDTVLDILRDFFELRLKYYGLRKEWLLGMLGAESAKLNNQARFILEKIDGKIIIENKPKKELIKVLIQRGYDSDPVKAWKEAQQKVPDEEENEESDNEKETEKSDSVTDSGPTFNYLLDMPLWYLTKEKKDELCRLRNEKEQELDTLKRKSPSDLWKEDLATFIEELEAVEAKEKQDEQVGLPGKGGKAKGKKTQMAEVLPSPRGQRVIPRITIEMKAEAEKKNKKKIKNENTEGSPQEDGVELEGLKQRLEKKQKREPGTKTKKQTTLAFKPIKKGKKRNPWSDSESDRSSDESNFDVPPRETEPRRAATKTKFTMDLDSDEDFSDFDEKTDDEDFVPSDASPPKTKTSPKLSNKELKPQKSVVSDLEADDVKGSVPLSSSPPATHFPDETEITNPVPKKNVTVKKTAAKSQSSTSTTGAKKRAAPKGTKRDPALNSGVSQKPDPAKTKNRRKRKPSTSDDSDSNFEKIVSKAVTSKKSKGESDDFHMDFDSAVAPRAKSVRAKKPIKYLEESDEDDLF

[5] = Drug uptake in human K562/4 cells at 3 uM incubated for 2 hrs in presence of verapamil by flow cytometric analysis; type: ADME, cell-based; conditions: k562/4, 2 h
Summary of the method: (§2)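 K562 and K562/4 cells incubated 2 h with 3 µM compound; uptake measured by flow cytometry as ratios (arbitrary units) of mean fluorescence channels of the histograms; verapamil (10 µM), a Pgp transport blocker, added 30 min before compound where used.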

Calf thymus DNA = test: Binding affinity to calf thymus double stranded DNA by spectrophotometric titration method; type: nucleic-acid assay; conditions: Bos taurus
Summary of the method: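 Absorption spectra of compound recorded while double-stranded DNA concentration was increased (spectrophotometric titration); extinction at absorption maxima 540 and 585 nm and band shift followed.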

K562 [6] = test: Drug uptake in human K562 cells at 3 uM incubated for 2 hrs in presence of verapamil by flow cytometric analysis; type: ADME, cell-based; conditions: k562, 2 h; summary of the method: as §2
AGS [7] = test: Induction of apoptosis in human AGS cells assessed as viable cells at 0.05 uM after 24 hrs by annexin V-FITC staining-based flow cytometric analysis (Rvb=91.5%); type: functional; conditions: read-out: Activity; summary of the method: as §1
K562 [8] = test: Resistance index, ratio of IC50 for human K562/4 cells to IC50 for human K562 cells; type: functional
AGS [9] = test: Induction of apoptosis in human AGS cells assessed as necrotic cells at 0.1 uM after 24 hrs by annexin V-FITC staining-based flow cytometric analysis (Rvb=0.9%); type: functional; summary of the method: as §1
K562 [10] = test: Antiproliferative activity against human K562 cells after 72 hrs by MTT assay; type: functional, cell-based; conditions: K562, 72 h
AGS [11] = test: Induction of apoptosis in human AGS cells assessed as late apoptotic cells at 0.05 uM after 24 hrs by annexin V-FITC staining-based flow cytometric analysis (Rvb=0.3%); type: functional; summary of the method: as §1
L1210 = test: Antiproliferative activity against mouse L1210 cells after 72 hrs by MTT assay; conditions: L1210, 72 h
AGS [12] = test: Induction of apoptosis in human AGS cells assessed as late apoptotic cells at 1 uM after 24 hrs by annexin V-FITC staining-based flow cytometric analysis (Rvb=0.3%); type: functional; summary of the method: as §1

In the case of `CNCCNc1c2c(c(NCCNC)c3occc13)C(=O)c1ccccc1C2=O`, the viability at 1 µM (AGS [1]) is reported as 61.6%, the inhibition [2] is reported as “Active” and the inhibition [3] is reported as “Active”. For the same compound, the inhibition [4] was “Active”, the Drug uptake [5] was “Active” and the Ka (Calf thymus DNA) was 2.5 ×10⁶ /M. The Drug uptake (K562 [6]) was “Active”, the viability at 0.05 µM (AGS [7]) was 78.9% and the “Ratio IC50” value (K562 [8]) was 0.71. It also gave an Activity (AGS [9]) of 10.2%, an IC50 (K562 [10]) of 210 nM and an Activity (AGS [11]) of 0.7%. The IC50 (L1210) was 100 nM and the Activity (AGS [12]) was 1.3%.
